Screening results: PubChem, several laboratories
Shown are actives, neighbours in structure and some others; about 2.9% of the full set was active somewhere.
SENP7 inh – SENP7 protease inhibitors, primary screen, biochemical, luminescence, uHTS; recombinant SENP7, Z-RLRGG-aminoluciferin luminescence, 40 min; 1.5% of 330,000 active; AID 434973, 2010; inhibition, % at 5 µM;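 active = inhibition above about 50% at the single test dose, limit read from the data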;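 also: plate controls were DMSO with enzyme for no effect and no enzyme buffer wells for full effect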
SENP6 block – SENP6 protease inhibitors, primary screen, biochemical, luminescence, uHTS | Sentrin-specific protease 6 (Homo sapiens), Q9GZR1 | Recombinant SENP6 catalytic domain, aminoluciferin luminescence | inhibition, % at 10 µM | 1.8% of 330,000 active | AID 2599, 2010;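 active = inhibition above about 50% at the single tested dose, limit read from the data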;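 also: plate controls were DMSO wells with enzyme for no effect and DMSO wells lacking enzyme for full effect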
SENP8 block-1 – SENP8 protease inhibitors, primary screen, biochemical, luminescence; 1.2% of 330,000 active; inhibition, % at 10 µM; purified SENP8, Z-RLRGG-aminoluciferin cleavage; Sentrin-specific protease 8 (Homo sapiens), Q96LD8; in the data active = inhibition above about 50%
Target sequence (Q96LD8 whole entry, looked up): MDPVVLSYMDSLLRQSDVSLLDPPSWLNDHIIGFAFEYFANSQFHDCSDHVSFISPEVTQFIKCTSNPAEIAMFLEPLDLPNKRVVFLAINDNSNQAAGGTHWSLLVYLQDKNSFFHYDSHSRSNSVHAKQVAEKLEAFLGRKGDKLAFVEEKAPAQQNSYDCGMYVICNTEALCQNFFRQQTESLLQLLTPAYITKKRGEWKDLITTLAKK
SENP1 inh – human SENP1 catalytic domain inhibitors, primary screen, biochemical, FRET, uHTS | Sentrin-specific protease 1 (Homo sapiens), Q9P0U3 | recombinant SENP1 catalytic domain, CyPet-SUMO1-YPet FRET cleavage | inhibition, % at 10 µM | 0.21% of 360,000 active;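 active = inhibition at least 30% at 10 µM, raw YFP signal under a set limit, fluorescence ratio 0.5 to 1.5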;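 also: 0% = enzyme with DMSO and 100% = no enzyme wells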
Target sequence (Q9P0U3 419-644 limits assumed): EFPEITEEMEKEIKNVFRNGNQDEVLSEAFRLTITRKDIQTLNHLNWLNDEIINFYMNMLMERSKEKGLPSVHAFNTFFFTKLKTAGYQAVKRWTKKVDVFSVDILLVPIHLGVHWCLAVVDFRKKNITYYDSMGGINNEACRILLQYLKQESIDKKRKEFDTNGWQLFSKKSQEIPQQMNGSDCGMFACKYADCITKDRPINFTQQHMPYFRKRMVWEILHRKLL
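Assay system – human recombinant His6-tagged SENP1 catalytic domain enzyme · Input – SENP1 enzyme, 20 pM final · Buffer or medium – Tris pH 8 buffer plus EDTA, NaCl, BME, BSA, NP40, catalase · Schedule – 50 min reaction at room temperature · Technique – FRET read of cyan and yellow fluorescence · Control set – no-enzyme wells low, DMSO-plus-enzyme wells high control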
SENP8 block-2 – human SENP8 protease inhibitors, primary screen, biochemical, fluorescence, Nedd8 protein substrate, uHTS. Sentrin-specific protease 8 (Homo sapiens), Q96LD8. recombinant SENP8. 0.64% of 360,000 active. inhibition, % at 20 µM. AID 602440, 2012; in the data active = inhibition mostly above about 40%, no sharp cut-off; inactive = mostly below about 27%
HSP90 inh – HSP90 inhibitors, primary screen, cell lysate, luminescence | Heat shock protein HSP 90 (rabbit reticulocyte lysate; luciferase refolding) | Rabbit reticulocyte lysate, luciferase refolding luminescence, 3 h | inhibition, % at 5.6 µM | 0.91% of 290,000 active | AID 1789, 2009;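 active = inhibition above the screen-wide mean plus 3 SD, computed separately per campaign, cut at about 16% in these data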;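 also: 0% = DMSO wells and 100% = 60 µM geldanamycin wells; inhibitors lower the luminescence because luciferase stays unfolded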
SENP8 conf – SENP8 protease inhibitors, retest, confirmation, biochemical, luminescence, single concentration; shares compounds with SENP7 inh; Recombinant SENP8, Z-RLRGG-aminoluciferin luminescence, 60 min; inhibition, % at 12.5 µM; 40% of 6,200 active;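 active = mean inhibition across replicates above about 50%, limit read from the data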
SENP6 confirm – SENP6 protease inhibitors, confirmation, biochemical, luminescence, single concentration | shares compounds with SENP7 inh | recombinant SENP6, Z-RLRGG-aminoluciferin luminescence | inhibition, % at 12.5 µM | 58% of 6,200 active | AID 488915, 2010
SENP7 confirm – SENP7 protease inhibitors, retest, confirmation, biochemical, luminescence, single concentration | shares compounds with SENP7 inh | recombinant SENP7, Z-RLRGG-aminoluciferin luminescence, 40 min | inhibition, % at 12.5 µM | 69% of 6,200 active | AID 488917, 2010
Casp3 SENP sel – caspase-3 protease inhibitors, confirmation, selectivity assay for SENP inhibitor project, biochemical, single concentration | inhibition, % at 12.5 µM | 60% of 6,200 active | shares compounds with SENP7 inh | AID 488918, 2010 | purified caspase-3, Z-DEVD-aminoluciferin luminescence, 60 min;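 active = mean inhibition above about 50%, limit read from the data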;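 also: plate controls were enzyme with DMSO for no effect and wells without caspase-3 for full effect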
Target sequence (P42574 28-227 limits assumed): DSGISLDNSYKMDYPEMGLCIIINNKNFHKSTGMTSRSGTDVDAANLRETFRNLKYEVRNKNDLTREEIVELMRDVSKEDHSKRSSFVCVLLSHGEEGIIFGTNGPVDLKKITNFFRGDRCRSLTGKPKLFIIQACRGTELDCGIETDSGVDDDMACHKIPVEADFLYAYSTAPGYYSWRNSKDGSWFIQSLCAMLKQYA
SENP luc ctr – interferes with luciferase luminescence in SENP counter-screen; inhibition, % at 12.5 µM; Pre-incubated SENP8/Z-RLRGG-aminoluciferin, luciferase luminescence interference; 39% of 6,200 active; shares compounds with SENP7 inh;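 active = mean inhibition above about 50% when retested at one dose, limit read from the data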;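 also: plate controls were DMSO wells with completed reaction for no effect and substrate without enzyme for full effect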
* marks the source's active call; other numbers are inactive results; i = inactive; x = no result given.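 The calls were made as follows, unless noted: active = mean inhibition above about 50% in the one-dose retest (limit read from the data); inactive = the rest.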

SMILES	SENP7 inh	SENP6 block	SENP8 block-1	SENP1 inh	SENP8 block-2	HSP90 inh	SENP8 conf	SENP6 confirm	SENP7 confirm	Casp3 SENP sel	SENP luc ctr
COc1cc(C2N=C(c3ccccc3)NO2)cc(Br)c1O (stereo not drawn)	28	91*	77*	-6	-165	4	85*	84*	92*	58*	85*
Cc1ccc(C(=O)CSc2nnc3ccccn23)c(C)c1	-11	-11	-16	2	11	12	x	x	x	x	x
CCOC(=O)COc1ccc(-c2nnc(-c3ccccc3)o2)cc1	74*	79*	26	1	-35	-1	49	49	68*	72*	14
Cc1cc(NC(=O)Nc2ccccc2F)ccc1Br	95*	80*	88*	1	20	1	76*	92*	102*	86*	64*
O=C(/C=C\Nc1ccc(Br)cc1)c1cccnc1	66*	83*	57*	-29	-383	-6	66*	64*	83*	71*	41
Clc1cccc(-c2nnc(-c3ccccc3)o2)c1	94*	95*	92*	0	5	4	93*	97*	102*	94*	94*
Fc1ccc2nc(N3CCOCC3)sc2c1	24	13	18	0	21	-6	x	x	x	x	x
COc1cc2c(oc(=O)c3cc(C)cc(OC)c32)c2c(C3OC(C)C(O)C(C)(O)C3O)ccc(O)c12 (stereo not drawn)	x	x	x	-27	-414	x	x	x	x	x	x
O=c1c2ccccc2sn1-c1ccc(F)cc1	36	82*	74*	-2	11	x	84*	84*	96*	91*	84*
COc1ccccc1NC(=O)NC(=O)N(C(C)C)S(C)(=O)=O	5	9	3	1	8	-3	x	x	x	x	x
Cc1cccc(NC(=O)Nc2ccc(S(=O)(=O)Nc3onc(C)c3C)cc2)c1	49	77*	83*	1	17	x	88*	85*	94*	87*	52*
CCCCN1C(=O)c2ccc(C(=O)Nc3cccc(C)c3C)cc2C1=O	4	-4	-1	2	12	4	x	x	x	x	x
COc1ccc(/C=N/Nc2nncc3ccccc23)cc1	97*	99*	97*	1	-2	1	97*	100*	104*	99*	99*
COc1ccccc1NC(=O)c1cc2ccc(O)cc2o/c1=N\O	95*	95*	94*	-24	i	2	8	99*	103*	92*	52*
CC(=O)NC(Cc1c[nH]c2ccccc12)C(=O)OCC(=O)N1CCN(S(=O)(=O)c2ccc(Cl)cc2)CC1 (stereo not drawn)	x	x	x	0	8	x	x	x	x	x	x
O=C(c1cccc(S(=O)(=O)N2CCCC2)c1)N1CCN(Cc2ccccc2)CC1	-10	-17	-13	0	10	x	x	x	x	x	x
Cc1ccc(NC2=CC(=O)C(=O)c3ccccc32)c(C)c1	32	51*	49	-1	-415	x	-4	42	-3	4	2
CCOC(=O)/C(=C/c1c(C)n(C)c2ccc([N+](=O)[O-])cc12)C(C)=O	-5	-2	0	3	21	-4	x	x	x	x	x
CCC(C)(C)C1CCc2[nH]nc(C(=O)NCc3ccccn3)c2C1 (stereo not drawn)	-6	-5	-11	0	0	x	x	x	x	x	x
O=[N+]([O-])c1c(NCCCO)cc(Sc2nc3ccccc3s2)c2nonc12	80*	82*	91*	-13	26	-2	7	13	0	-3	0
C/C(CC(C)C)=N/Nc1ccc([N+](=O)[O-])cc1[N+](=O)[O-]	-2	-26	0	3	34	1	x	x	x	x	x
Cc1ccccc1-c1nnc(-c2ccc(Br)cc2)o1	67*	75*	33	1	2	-5	14	13	22	30	7
Cc1ccnc(NC(=O)c2sc3ccccc3c2Cl)c1	89*	71*	57*	1	-2	-2	42	37	16	55*	6
Clc1ccc(-c2nnc(-c3ccco3)o2)cc1	73*	63*	52*	3	-188	0	36	41	59*	54*	0
Cc1cc(C)c2c(N)c(C(=O)N3CCc4ccccc4C3)sc2n1	5	0	1	-13	-235	-3	x	x	x	x	x
SMILES	SENP7 inh	SENP6 block	SENP8 block-1	SENP1 inh	SENP8 block-2	HSP90 inh	SENP8 conf	SENP6 confirm	SENP7 confirm	Casp3 SENP sel	SENP luc ctr
CC(C)C1C(=O)N(Cc2cn(CC3CCCCC3)nn2)CCS(=O)(=O)N1Cc1ccc(-c2ccncc2)cc1 (stereo not drawn)	x	x	x	0	7	x	x	x	x	x	x
CC1CCCC(C)N1C(=O)CSc1nc(N)c(-c2ccccc2)c(=O)[nH]1 (stereo not drawn)	87*	7	7	0	7	1	4	4	1	1	1
COc1ccccc1C(=O)COC(=O)c1cccs1	3	10	-4	-1	4	x	x	x	x	x	x
COc1ccccc1C(=O)NCCC(=O)Nc1ccc(S(=O)(=O)N2CCC(C)CC2)cc1	4	-4	4	1	13	x	x	x	x	x	x
CN(CC(=O)Nc1cccc(F)c1)C(=O)CN1C(=O)C2CCCCC2C1=O (stereo not drawn)	6	-7	-2	1	2	x	x	x	x	x	x
O=C(CNC(=O)c1cccs1)OCc1c(F)cccc1Cl	-2	-3	0	2	10	-1	x	x	x	x	x
COc1cccc(C(=O)NC(=S)Nc2ccc(N3CCCC3)cc2)c1	-3	19	11	7	27	1	x	x	x	x	x
Cc1ccc(Cn2ccnc2C(=O)Nc2ccccc2)cc1	73*	79*	51*	2	4	2	4	0	47	9	22
